# Data taken from ChEMBL document CHEMBL4706740, “Structure-Activity Study of Nitazoxanide Derivatives as Novel STAT3 Pathway Inhibitors” (ACS Med Chem Lett, 2021).
# Active and inactive are the calls of the source. The rule behind the calls is not given here.
# Experiments:
# [1] = target: Signal transducer and activator of transcription 3 (Homo sapiens) (UniProt P40763); assay: Inhibition of STAT3 in human HeLa cells assessed as decrease in phosphorylation of STAT3 at Tyr705 after 1 hrs by Western blot analysis; assay type: cell-based; conditions: dose microM <=80, time 1.0 hrs
# Signal transducer and activator of transcription 3 (Homo sapiens), sequence (P40763 whole entry): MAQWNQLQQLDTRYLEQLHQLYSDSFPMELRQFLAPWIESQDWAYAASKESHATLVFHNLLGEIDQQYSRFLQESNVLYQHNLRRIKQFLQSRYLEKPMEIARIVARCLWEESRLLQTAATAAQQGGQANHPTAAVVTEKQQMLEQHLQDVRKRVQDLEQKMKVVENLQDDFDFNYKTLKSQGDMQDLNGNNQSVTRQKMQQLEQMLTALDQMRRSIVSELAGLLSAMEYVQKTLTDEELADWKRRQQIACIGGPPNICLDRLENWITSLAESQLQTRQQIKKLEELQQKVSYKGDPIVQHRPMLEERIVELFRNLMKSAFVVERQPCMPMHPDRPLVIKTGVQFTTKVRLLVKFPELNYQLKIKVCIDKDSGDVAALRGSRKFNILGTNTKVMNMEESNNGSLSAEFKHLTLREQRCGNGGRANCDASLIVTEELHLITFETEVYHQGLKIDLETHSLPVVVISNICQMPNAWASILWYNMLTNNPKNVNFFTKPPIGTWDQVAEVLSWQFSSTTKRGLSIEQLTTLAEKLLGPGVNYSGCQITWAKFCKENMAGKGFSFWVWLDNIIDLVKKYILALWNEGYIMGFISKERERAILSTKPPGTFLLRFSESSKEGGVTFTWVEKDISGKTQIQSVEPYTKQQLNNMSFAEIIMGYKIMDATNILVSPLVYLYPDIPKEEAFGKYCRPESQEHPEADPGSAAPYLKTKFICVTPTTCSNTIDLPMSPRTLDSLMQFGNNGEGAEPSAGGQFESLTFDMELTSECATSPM
# How it was run: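 HeLa cells were treated with graded doses for 1 h or 24 h. Total cell lysates were immunoblotted with specific antibodies against p-STAT3 (Tyr705), p-STAT3 (Ser727) and total STAT3.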
# [2] = target: Signal transducer and activator of transcription 3 (Homo sapiens) (UniProt P40763); assay: Inhibition of STAT3 in human HeLa cells assessed as decrease in phosphorylation of STAT3 at Tyr705 upto 80 uM measured 15 to 120 mins by Western blot analysis; assay type: cell-based; conditions: dose microM <=80, time lower […], time upper […]
# How it was run: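 Time course in HeLa cells given 80 μM compound, sampled from 15 min onward through multiple hours; parallel runs at 20 and 40 μM. Total cell lysates Western blotted for p-STAT3 (Tyr705), p-STAT3 (Ser727) and total STAT3.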
# [3] = target: Signal transducer and activator of transcription 3 (Homo sapiens) (UniProt P40763); assay: Inhibition of STAT3 in human HeLa cells assessed as decrease in phosphorylation of STAT3 at Tyr705 measured after 24 hrs by Western blot analysis; assay type: cell-based; conditions: dose microM <=80, time […]
# How it was run: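 HeLa cells exposed 24 h to a range of compound doses. Total cell lysates immunoblotted with specific antibodies for p-STAT3 (Tyr705), p-STAT3 (Ser727) and total STAT3.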
# [4] = target: Signal transducer and activator of transcription 3 (Homo sapiens) (UniProt P40763); assay: Inhibition of STAT3 transcriptional activity in human HeLa cells assessed as downregulation of c-Myc expression upto 80 uM after 24 hrs by western blot analysis; assay type: cell-based; conditions: dose microM <=80, time […]
# How it was run: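 HeLa cells treated 24 h with a concentration series. Total cell lysates probed by Western blot with specific antibodies for the STAT3 target gene products cyclin D1, c-Myc and survivin.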
# [5] = tested on: HeLa; assay: Induction of cell cycle arrest in human HeLa cells assessed as accumulation at G0/G1 phase at 10 uM measured after 24 hrs by flow cytometry analysis (reference value: 54.16%); assay type: functional
# [6] = tested on: HeLa; assay: Induction of cell cycle arrest in human HeLa cells assessed as accumulation at G0/G1 phase at 20 uM measured after 24 hrs by flow cytometry analysis (reference value: 54.16%); assay type: functional
# [7] = tested on: HeLa; assay: Induction of cell cycle arrest in human HeLa cells assessed as accumulation at G0/G1 phase at 40 uM measured after 24 hrs by flow cytometry analysis (reference value: 54.16%); assay type: functional
# [8] = tested on: HeLa; assay: Induction of cell cycle arrest in human HeLa cells assessed as accumulation at S phase at 40 uM measured after 24 hrs by flow cytometry analysis (reference value: 34.04%); assay type: functional
# [9] = tested on: HeLa; assay: Induction of cell cycle arrest in human HeLa cells assessed as accumulation at G2/M phase at 20 uM measured after 24 hrs by flow cytometry analysis (reference value: 11.81%); assay type: functional
# [10] = tested on: HeLa; assay: Induction of apoptosis in human HeLa cells assessed as viable cells at 40 uM incubated for 24 hrs by Annexin V-FITC/PI staining based flow cytometry (reference value: 92.45%); assay type: functional; conditions: read-out: Activity
# [11] = tested on: HeLa; assay: Induction of apoptosis in human HeLa cells assessed as early apoptotic cells at 40 uM incubated for 24 hrs by Annexin V-FITC/PI staining based flow cytometry (reference value: 2.84%); assay type: functional
# [12] = tested on: HeLa; assay: Induction of apoptosis in human HeLa cells assessed as late apoptotic cells at 20 uM incubated for 24 hrs by Annexin V-FITC/PI staining based flow cytometry (reference value: 4.7%); assay type: functional
# [13] = tested on: HeLa; assay: Induction of apoptosis in human HeLa cells assessed as late apoptotic cells at 40 uM incubated for 24 hrs by Annexin V-FITC/PI staining based flow cytometry (reference value: 4.7%); assay type: functional
# [14] = tested on: HeLa; assay: Induction of apoptosis in human HeLa cells assessed as necrotic cells at 40 uM incubated for 24 hrs by Annexin V-FITC/PI staining based flow cytometry (reference value: 0.02%); assay type: functional
# [15] = target: Signal transducer and activator of transcription 3 (Homo sapiens) (UniProt P40763); assay: Inhibition of IL-6 induced STAT3 transcriptional activity in human HEK-Blue IL-6 cells assessed as secreted embryonic alkaline phosphatase reporter gene expression at 10 uM by microplate reader; assay type: cell-based
# How it was run: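 Single-concentration screen in HEK-Blue IL-6 cells: % inhibition of the SEAP reporter read-out of STAT3 pathway activity, with viability checked by MTT in parallel. Values are averages of three independent experiments.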
# [16] = Cytotoxicity against human HeLa cells assessed as inhibition of cell viability at 10 uM measured after 48 hrs by MTT assay; assay type: cell-based; conditions: read-out: INH
# [17] = Cytotoxicity against human HEK 293T cells assessed as cell growth inhibition at 50 uM measured after 48 hrs by MTT assay; assay type: cell-based
# [18] = Cytotoxicity against human HEK 293T cells assessed as cell growth inhibition at 10 uM measured after 48 hrs by MTT assay; assay type: cell-based
# [19] = Antiproliferative activity against human A375 cells assessed as cell growth inhibition measured after 48 hrs by MTT assay; assay type: functional, cell-based; conditions: A-375, 48 h
# [20] = Antiproliferative activity against human U87MG cells assessed as cell growth inhibition measured after 48 hrs by MTT assay; assay type: functional, cell-based
# [21] = tested on: HL-60; assay: Antiproliferative activity against human HL60 cells assessed as cell growth inhibition measured after 48 hrs by MTT assay; assay type: functional, cell-based; conditions: HL-60, 48 h
# [22] = tested on: PC-3; assay: Antiproliferative activity against human PC3 cells assessed as cell growth inhibition measured after 48 hrs by MTT assay; assay type: functional, cell-based; conditions: PC-3, 48 h
# [23] = Half life in Sprague-Dawley rat at 25 mg/kg, IG; assay type: ADME, organism-based; conditions: in vivo, po
# How it was run: (§1)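 Rats, n = 3 per group, received a single dose either intragastrically (25 mg/kg) or intravenously (5 mg/kg). Plasma concentration–time curves were used to derive t1/2α, t1/2β, Vd/F, CL/F, AUC0–∞, Tmax and Cmax. Absolute oral bioavailability was calculated from the ig and iv data.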
# [24] = Half life in Sprague-Dawley rat at 5 mg/kg, iv; assay type: ADME, organism-based; conditions: in vivo; how it was run: as §1
# [25] = Elimination Half life in Sprague-Dawley rat at 5 mg/kg, iv; assay type: ADME, organism-based; conditions: in vivo, read-out: beta t1/2 (converted); how it was run: as §1
# [26] = AUC (0 to infinity) in Sprague-Dawley rat at 25 mg/kg, IG; assay type: ADME, organism-based; design: route […], time infinity, dose 25 mg/kg; conditions: in vivo, po; how it was run: as §1
# [27] = Cmax in Sprague-Dawley rat at 5 mg/kg, iv; assay type: ADME, organism-based; design: route intravenous, dose 5 mg/kg; conditions: in vivo; how it was run: as §1
# [28] = Absolute bioavailability in Sprague-Dawley rat at 25 mg/kg, IG; assay type: ADME, organism-based; conditions: in vivo, po; how it was run: as §1
# [29] = tested on: HeLa; assay: Effect on Jak2 level in human Hela cells upto 80 uM after 24 hrs by Western blot analysis; assay type: functional, cell-based; conditions: dose microM <=80, time […]
# [30] = target: Signal transducer and activator of transcription 3 (Homo sapiens) (UniProt P40763); assay: Inhibition of STAT3 in human Hela cell lysate assessed as inhibition of protein and DNA interaction upto 200 uM incubated 30 mins by electrophoretic mobility shift assay; assay type: subcellular; conditions: dose microM <=200, time 30.0 min
# [31] = target: Signal transducer and activator of transcription 3 (Homo sapiens) (UniProt P40763); assay: Inhibition of STAT3 in human Hela cell lysate assessed as inhibition of protein and DNA interaction upto 100 uM cells preincubated 1 hr by electrophoretic mobility shift assay; assay type: subcellular; conditions: dose microM <=100, time 1.0 hrs
# [32] = Cytotoxicity against human HEK-Blue IL-6 cells assessed as cell death at 80 uM; assay type: cell-based; conditions: hek-blue il-6, 80 µM
# [33] = Cytotoxicity against human HEK-Blue IL-6 cells assessed as cell death at > 10 uM; assay type: cell-based
smiles,measurement,setting,value
CC(=O)Oc1ccccc1C(=O)Nc1ncc([N+](=O)[O-])s1 [NITAZOXANIDE],inhibition,[1],Dose-dependent effect
same,inhibition,[2],inactive
same,inhibition,[3],Dose-dependent effect
same,inhibition,[4],Dose-dependent effect
same,Activity,[5],61.96%
same,Activity,[6],69.88%
same,Activity,[7],70.64%
same,Activity,[8],22.76%
same,Activity,[9],8.27%
same,viability at 40 µM,[10],77.3%
same,Activity,[11],7.48%
same,Activity,[12],11.4%
same,Activity,[13],15.12%
same,Activity,[14],0.06%
same,inhibition,[15],54.6%
same,"cytotoxicity at 48 h, 10 µM",[16],19.4%
same,"inhibition at 48 h, 50 µM",[17],24.4%
same,"inhibition at 48 h, 10 µM",[18],-3.3%
same,IC50,[19],31.8 µM
same,IC50,[20],30 µM
same,IC50,[21],20.1 µM
same,IC50,[22],44.7 µM
same,half-life,[23],36 min
same,half-life,[24],3 min
same,half-life,[25],18 min
same,AUC(0-inf),[26],3200 ng·h/mL
same,Cmax,[27],2800 ng/mL
same,bioavailability,[28],5.7%
same,Activity,[29],inactive
same,inhibition,[30],inactive
same,inhibition,[31],inactive
same,Activity,[32],Non-Toxic
same,Activity,[33],Non-Toxic
